Experiment [1] addresses T1, Enoyl-[acyl-carrier-protein] reductase [NADPH] FabI (Staphylococcus aureus, UniProt Q6GI75).
T1 sequence (Q6GI75 whole entry): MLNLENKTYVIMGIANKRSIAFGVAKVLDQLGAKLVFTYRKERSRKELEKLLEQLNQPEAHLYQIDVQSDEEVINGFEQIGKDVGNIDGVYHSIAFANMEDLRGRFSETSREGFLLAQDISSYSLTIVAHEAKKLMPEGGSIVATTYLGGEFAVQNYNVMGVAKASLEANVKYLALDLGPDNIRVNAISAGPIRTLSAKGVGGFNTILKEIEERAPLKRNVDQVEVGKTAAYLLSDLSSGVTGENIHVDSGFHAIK
As to the kind of experiment: Evaluated for inhibition of enoyl acyl carrier protein reductase (FabI) in Staphylococcus aureus.

Experiment [2] concerns the target T2, Enoyl-[acyl-carrier-protein] reductase [NADH] FabI (Escherichia coli K-12, UniProt P0AEK4).
T2 sequence (P0AEK4 whole entry): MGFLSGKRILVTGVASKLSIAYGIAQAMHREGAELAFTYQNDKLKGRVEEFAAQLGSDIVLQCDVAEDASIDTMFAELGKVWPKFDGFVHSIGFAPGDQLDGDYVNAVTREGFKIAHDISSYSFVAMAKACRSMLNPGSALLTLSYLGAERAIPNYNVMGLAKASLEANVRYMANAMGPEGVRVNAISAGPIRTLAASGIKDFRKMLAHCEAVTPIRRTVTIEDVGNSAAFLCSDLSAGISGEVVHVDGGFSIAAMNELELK
As to the kind of experiment: Evaluated for inhibition of enoyl acyl carrier protein reductase (FabI) in Escherichia coli.

For a further experiment, the system named is Staphylococcus aureus. As to the kind of experiment: Antibacterial activity against Staphylococcus aureus Oxford. In kind it is functional.
A further experiment has as its system Moraxella catarrhalis. As to the kind of experiment: Antibacterial activity against Moraxella catarrhalis 1502. In kind it is functional.
The target in experiment [3] is T2, Enoyl-[acyl-carrier-protein] reductase [NADH] FabI. As to the kind of experiment: Evaluated for inhibition of enoyl acyl carrier protein reductase (FabI) of Escherichia coli in the presence of NADH using crotonoyl CoA as substrate. In outline:
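Cloned, overexpressed, purified E. coli FabI (usually 60 nM) in 100 mM NaADA pH 6.5, 4% glycerol, 0.25 mM crotonoyl CoA, 50 µM NADH; inhibitor typically 0.01-10 µM. NADH consumption followed at 340 nm, 20 min, 30 °C; initial velocities from tangent at t = 0 of exponential fit; IC50 from 4-parameter fit, mean ± SD of duplicates.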

Experiment [4] concerns the target T1, Enoyl-[acyl-carrier-protein] reductase [NADPH] FabI. As to the kind of experiment: Evaluated for inhibition of enoyl acyl carrier protein reductase (FabI) of Staphylococcus aureus in the presence of NADH using crotonoyl CoA as substrate.

The text below walks through data of ChEMBL document CHEMBL1133895, “1,4-Disubstituted imidazoles are potential antibacterial agents functioning as inhibitors of enoyl acyl carrier protein reductase (FabI)” (Bioorg Med Chem Lett, 2001).

In brackets after ≈: the same amount, converted by molar mass.

As usually defined, the IC50 is the concentration that gives 50% inhibition. Turning to `COc1ccc(-c2c[nH]c(Cc3ccc(C)cc3)n2)cc1`, the figures for the IC50 in experiment [1] and in experiment [2] were 66.2 µM and more than 100 µM, respectively.

As for `Cc1ccc(Cn2cnc(-c3cccc(Cl)c3Cl)c2)cc1`, the IC50 in experiment [1] was more than 10 µM.

In the case of `c1ccc(-c2ccc(Cn3cnc(-c4ccsc4)c3)cc2)cc1`, the IC50 came to 7.66 µM in experiment [1] and 1.18 µM in experiment [2].

As to `COc1ccc(-c2cn(Cc3ccc(C(F)(F)F)cc3)cn2)cc1`, the values for the IC50 in experiment [1] and in experiment [2] were 4.07 µM and 28.3 µM, respectively.

With `Cc1ccc(Cc2nc(-c3ccsc3)no2)cc1`, the concentration for half-maximal inhibition (IC50) in experiment [1] was 50.7 µM; in experiment [2], more than 100 µM.

What is called MIC is the lowest concentration that inhibits growth of the organism. `COc1ccc(-c2cn(Cc3ccccc3)cn2)cc1`: the half-inhibitory concentration (IC50) in experiment [1] was found to be 1.13 µM; in experiment [2] it was 5.28 µM. Besides, the minimal inhibitory concentration (MIC) in the experiment with Staphylococcus aureus and against Moraxella catarrhalis was 64 µg/mL (≈ 242 µM) in each case.

Consider `Cc1ccc(Cc2coc(-c3ccsc3)n2)cc1`, for which the IC50 in experiment [1] and in experiment [2] was more than 100 µM in each case.

In the case of `c1ccc(C[C@@H]2COC(c3ccsc3)=N2)cc1`, the IC50 in experiment [1] and in experiment [2] was more than 100 µM throughout.

On to `Cc1ccccc1Cn1cnc(-c2ccsc2)c1`, for which the results for the IC50 in experiment [1] and in experiment [2] were 36.5 µM and 65.4 µM, respectively.

Turning to `Cn1cnc(-c2ccsc2)c1`, the 50% inhibitory concentration (IC50) in experiment [1] was more than 100 µM.

Consider `O=[N+]([O-])c1cccc(Cn2cnc(-c3ccsc3)c2)c1`, for which the 50% inhibitory concentration (IC50) in experiment [1] stood at 14.7 µM; in experiment [2] it was 26.9 µM.

As to `O=C(O)c1cccc(Cn2cnc(-c3ccsc3)c2)c1`, the 50% inhibitory concentration (IC50) in experiment [1] and in experiment [2] was more than 100 µM throughout.

In the case of `Cc1ccc(Cc2noc(-c3ccsc3)n2)cc1`, the IC50 in experiment [1] was 51 µM; in experiment [2] it was more than 100 µM.

`Nc1ccc(Cn2cnc(-c3ccsc3)c2)cc1`: the values for the IC50 in experiment [1] and in experiment [2] were 2.03 µM and 5.14 µM, respectively. In addition, the MIC against Staphylococcus aureus and in the experiment with Moraxella catarrhalis was more than 64 µg/mL each time.

For the compound `c1ccc(C[C@H]2COC(c3ccsc3)=N2)cc1`, the 50% inhibitory concentration (IC50) in experiment [1] and in experiment [2] was more than 100 µM each time.

With `Cc1ccc(Cn2cnc(-c3ccsc3)c2)cc1`, the 50% inhibitory concentration (IC50) was found to be 0.25 µM in experiment [1] and 6.44 µM in experiment [2]. Further, the MIC is 8 µg/mL (≈ 31.5 µM) against Staphylococcus aureus and 32 µg/mL (≈ 126 µM) in the experiment with Moraxella catarrhalis.

Compound `FC(F)(F)c1ccc(-c2cn(Cc3ccccc3)cn2)cc1` showed an IC50 in experiment [1] of more than 100 µM.

For `Cc1cccc(Cn2cnc(-c3ccsc3)c2)c1`, the IC50 in experiment [1] was 4.24 µM; in experiment [2] it was 12.2 µM. In addition, the MIC in the experiment on Staphylococcus aureus is more than 64 µg/mL; in the experiment with Moraxella catarrhalis it was 32 µg/mL (≈ 126 µM).

As to `COc1ccc(Cn2cnc(-c3ccsc3)c2)cc1`, the IC50 in experiment [1] came out at 1.9 µM; in experiment [2], 9.4 µM. In addition, the MIC against Staphylococcus aureus came to 16 µg/mL (≈ 59.2 µM); with Moraxella catarrhalis, 64 µg/mL (≈ 237 µM).

Consider `COc1ccc(-c2cn(Cc3ccc(C)cc3)cn2)cc1`, for which the IC50 in experiment [1] amounted to 0.36 µM; in experiment [2], 3.92 µM. The minimum inhibitory concentration (MIC) against Staphylococcus aureus is 8 µg/mL (≈ 28.7 µM); against Moraxella catarrhalis, 32 µg/mL (≈ 115 µM).

Turning to `Cc1ccc(Cn2cnc(-c3cccs3)c2)cc1`, the IC50 worked out at 13.7 µM in experiment [3] and 1.24 µM in experiment [4]. Moreover, it took 128 µg/mL (≈ 503 µM) to inhibit growth in the experiment on Staphylococcus aureus (MIC).

As to `Oc1cc(Cl)ccc1Oc1ccc(Cl)cc1Cl` [TRICLOSAN], the results for the MIC against Staphylococcus aureus and against Moraxella catarrhalis were 0.03 µg/mL (≈ 0.104 µM) and 0.06 µg/mL (≈ 0.207 µM), respectively.
